Screening results as filed in PubChem BioAssay.
M4 ag – CHRM4 agonism in calcium assay; AID 624127; P08173; CHO-K1 hM4/Gqi5, Fluo-8 calcium fluorescence; vehicle 0%, full acetylcholine response 100%; activation, % at 3 µM; hit rate 0.14% among 360,000;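 active = activation above the run mean over all test wells plus 3 SD, cut at about 32% in these data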;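 note: peak over basal fluorescence ratio per well then scaled between controls; 0% = DMSO wells and 100% = acetylcholine at EC100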
M4 antag – CHRM4 antagonism in calcium assay | inhibition, % at 3 µM | AID 624125 | CHO-hM4 cells, ACh EC80, Fluo-8 calcium fluorescence | P08173 | hit rate 0.73% among 360,000;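 active = inhibition above its plate's cutoff, the mean inhibition of sample wells plus 3 SD, cut at about 27% in these data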;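 note: 0% = acetylcholine EC80 with DMSO and 100% = DMSO without agonist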
M4 PAM – CHRM4 positive allosteric modulation | CHO-K1 hM4/Gqi5, Fluo-8 calcium fluorescence, ACh EC20; 0% = ACh EC20, 100% = maximal ACh | activation, % at 3 µM | hit rate 0.4% among 360,000 | AID 624126;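 active = activation above its plate's cutoff, the mean activation of sample wells plus 3 SD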
CHRM5 PAM – CHRM5 positive allosteric modulation | P08912 | CHO-K1 hM5, Fluo-8 calcium, ACh EC20 PAM; 0% = ACh EC20, 100% = ACh EC100 | activation, % at 3 µM | hit rate 0.3% among 360,000 | AID 624038;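 active = activation above the run cutoff, the mean activation of all test compounds plus 3 SD, cut at about 18% in these data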
Target sequence (P08912 whole entry, looked up): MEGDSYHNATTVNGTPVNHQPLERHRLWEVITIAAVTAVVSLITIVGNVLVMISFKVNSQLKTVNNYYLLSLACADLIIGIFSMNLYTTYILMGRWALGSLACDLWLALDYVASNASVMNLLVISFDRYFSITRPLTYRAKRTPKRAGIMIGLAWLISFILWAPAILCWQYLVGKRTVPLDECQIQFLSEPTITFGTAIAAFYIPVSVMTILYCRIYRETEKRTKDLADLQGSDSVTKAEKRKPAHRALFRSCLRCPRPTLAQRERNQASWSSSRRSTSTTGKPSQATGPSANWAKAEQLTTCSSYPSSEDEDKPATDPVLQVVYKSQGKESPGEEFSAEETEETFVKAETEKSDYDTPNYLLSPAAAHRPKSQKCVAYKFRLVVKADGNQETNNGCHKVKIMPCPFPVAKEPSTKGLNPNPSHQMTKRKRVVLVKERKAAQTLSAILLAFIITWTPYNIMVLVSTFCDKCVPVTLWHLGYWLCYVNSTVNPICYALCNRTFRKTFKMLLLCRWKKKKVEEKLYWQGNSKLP
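system = human M5 receptor in CHO-K1 cells | compound = one concentration, 3 µM final (nominal) | schedule = Post-acetylcholine fluorescence recording 140 s | signal = Fluo-8 calcium dye fluorescence, kinetic read | benchmarks = low control EC20 acetylcholine (0%), high control EC100 acetylcholine (100%) | repeats = singlicate, one well per test compound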
M5 antag – CHRM5 antagonism in calcium assay | inhibition, % at 3 µM | P08912 | CHO-hM5 cells, Fluo-8 calcium fluorescence, ACh EC80 | hit rate 0.59% among 360,000;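 active = inhibition above a per-plate cutoff, the mean of that plate's test compounds plus 3 SD, cut at about 27% in these data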;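 note: 0% = acetylcholine EC80 with DMSO and 100% = DMSO without agonist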
M5 ag – CHRM5 agonism in calcium assay; hit rate 0.19% among 360,000; activation, % at 3 µM; CHO-K1 hM5 cells, Fluo-8 calcium fluorescence; 0% DMSO wells, 100% maximal acetylcholine response; AID 624037;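 active = activation above the run's mean over test compounds plus 3 SD, cut at about 23% in these data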;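 note: signal is peak over basal fluorescence ratio across the kinetic read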
* = called active by the depositor. In the library only some 1.8% were active in any assay of this set; here they are far more common.

Cn1nnnc1SCCNCc1ccccc1OCc1ccc(Cl)cc1 was read as M4 ag 4, M4 antag 27*, M4 PAM -27, CHRM5 PAM -4, M5 antag 7 and M5 ag -2.
O=C(NCCN1CCN(C(=O)c2ccc(F)cc2)CC1)c1ccc(F)cc1 was read as M4 ag 1, M4 antag -12, M4 PAM 4, CHRM5 PAM -2, M5 antag 1 and M5 ag -5.
For CC(=O)NCCNC(=O)c1ccc(NC2=NC3CS(=O)(=O)CC3S2)cc1 (stereo not given) the results were M4 ag 4, M4 antag 9, M4 PAM 9, CHRM5 PAM 27*, M5 antag 29* and M5 ag 3.
CCC(Sc1nc(N)cc(=O)[nH]1)C(=O)Nc1cc(C)on1 (stereo not given) was read as M4 ag 2, M4 antag -14, M4 PAM 26*, CHRM5 PAM 13, M5 antag 1 and M5 ag -2.
Screening O=C(NNC(=O)c1ccncc1)Nc1ccc(N=Nc2ccccc2)cc1 returned M4 ag 5, M4 antag -6, M4 PAM 4, CHRM5 PAM -5, M5 antag 11 and M5 ag 22.
For O=C1C[C@@H](c2ccc(O)cc2)Oc2cc(O)cc(O)c21 the results were M4 ag 1, M4 antag -10, M4 PAM 4, CHRM5 PAM 11, M5 antag -2 and M5 ag 8.
Cc1cccc(C)c1OCC(=O)N(Cc1ccco1)C1CCS(=O)(=O)C1 (stereo not given) was read as M4 ag 32*, M4 antag 0, M4 PAM -3, CHRM5 PAM 1, M5 antag -1 and M5 ag 2.
For CC1CCC(C(C)C)C(OCC(O)C[N+]2(C)CCCCC2)C1 (stereo not given) the results were M4 ag 1, M4 antag 9, M4 PAM -19, CHRM5 PAM -14, M5 antag 4 and M5 ag -13.
`CS(=O)(=O)c1ccc(Cl)c(NC(=O)c2cc(S(=O)(=O)N3CCOCC3)ccc2N2CCCC2)c1` gave M4 ag 3, M4 antag 6, M4 PAM -6, CHRM5 PAM -4, M5 antag -3 and M5 ag -2.
For O=C(CSc1ccc2nnc(CCNC(=O)c3ccccc3)n2n1)NCc1ccco1 the results were M4 ag 0, M4 antag 2, M4 PAM -1, CHRM5 PAM -7, M5 antag 28* and M5 ag -6.
CCOc1ccc(NC(=O)Cc2c(C(=O)O)n(C)c3ccccc23)cc1 was read as M4 ag 0, M4 antag -4, M4 PAM 1, CHRM5 PAM 6, M5 antag 4 and M5 ag -4.
O=C(Nc1nncs1)C1CCCC1 was read as M4 ag 1, M4 antag -8, M4 PAM -2, CHRM5 PAM 19*, M5 antag -9 and M5 ag 6.
`Cc1nn(C)c(C)c1N1C(=O)c2cccc3c(Br)ccc(c23)C1=O` gave M4 ag 6, M4 antag 7, M4 PAM -2, CHRM5 PAM 1, M5 antag 4 and M5 ag -1.
`COc1ccc(-c2nnc(SCC(=O)Oc3ccc(C)cc3)o2)cc1` gave M4 ag 1, M4 antag -7, M4 PAM 5, CHRM5 PAM -8, M5 antag -5 and M5 ag -6.
`OC(C#CCN1CCCC1)(c1ccccc1)c1ccccc1` gave M4 ag 1, M4 antag 98*, M4 PAM -18, CHRM5 PAM -17, M5 antag 99* and M5 ag -7.
For Brc1ccc(CNc2ccc3ncccc3c2)cc1 the results were M4 ag 8, M4 antag 25, M4 PAM -12, CHRM5 PAM -24, M5 antag 32* and M5 ag -13.
COC(=O)c1ccc(/C(O)=C(\C#N)c2nc3ccccc3s2)cc1 was read as M4 ag 9, M4 antag 0, M4 PAM -3, CHRM5 PAM 0, M5 antag 0 and M5 ag 9.
For COc1cccc(NC(=S)NC(=O)Cc2ccc(Cl)cc2)c1 the results were M4 ag 29, M4 antag 0, M4 PAM -5, CHRM5 PAM 1, M5 antag 12 and M5 ag 36*.
For C[N+](C)(C)CCOC(=O)CCC(=O)OCC[N+](C)(C)C the results were M4 ag 1, M4 antag -4, M4 PAM -6, CHRM5 PAM -3, M5 antag -1 and M5 ag 2.
For O=C1NC(=S)NC1(c1ccccc1)c1ccccc1 the results were M4 ag 0, M4 antag 41*, M4 PAM -9, CHRM5 PAM -14, M5 antag 9 and M5 ag -11.
For CCOc1cc(CNCCSc2nnnn2C)cc(Br)c1OCc1ccc(F)cc1 the results were M4 ag 22, M4 antag 28*, M4 PAM -14, CHRM5 PAM -21, M5 antag 25 and M5 ag -1.
CC(C)N(Cc1nccn1C)C(=O)CC1C(=O)NCCN1Cc1ccc(F)cc1 (stereo not given) was read as M4 ag 1, M4 antag -4, M4 PAM -3, CHRM5 PAM 10, M5 antag -2 and M5 ag -1.
Screening CN(C)CC/C=C1/c2cc(F)ccc2CSc2ccc(F)cc21 returned M4 ag 1, M4 antag 84*, M4 PAM -37, CHRM5 PAM -20, M5 antag 98* and M5 ag -7.
`CC(NC(=O)COC(=O)c1ccc([N+](=O)[O-])s1)c1ccccc1` (stereo not given) gave M4 ag 2, M4 antag -1, M4 PAM 12, CHRM5 PAM 32*, M5 antag 9 and M5 ag 1.
For C#CCNC(=O)C[C@@H]1C[C@@]2(C(=O)OCC)CCC=C2N(Cc2ccc(Cl)cc2Cl)C1=O the results were M4 ag 0, M4 antag -10, M4 PAM 11, CHRM5 PAM -5, M5 antag 2 and M5 ag 3.
For CC1=C(C)CC(C(=O)NC2CCN(C(C)C)CC2)C(C(=O)O)C1 (stereo not given) the results were M4 ag 1, M4 antag 24, M4 PAM -13, CHRM5 PAM -14, M5 antag 37* and M5 ag -8.
